Results reported in ChEMBL document CHEMBL1129639, “Synthesis and cardiotonic activity of novel pyrimidine derivatives: crystallographic and quantum chemical studies” (J Med Chem, 1996).

Experiments:
Assay type in all cases: functional
Cavia porcellus [1] = species on record: Cavia porcellus; test: Effect on the frequency rate of spontaneously beating atria from Reserpine-treated guinea pigs as percentage variation from the control at concentration of 10E-4 M
Procedure, shortened: (§1)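 Atria from reserpine-treated guinea pigs (reserpine 2 mg/kg ip, 48 and 24 h before death; only tyramine-unresponsive preparations used). Bath solution at 29 °C, gassed 95% O2/5% CO2, pH 7.5, resting tension […]. After 90 min equilibration, compound added cumulatively, 5 min per concentration. Isometric developed-tension amplitude or beating rate given as % variation from untreated control. Mean ± SEM, 6-10 assays.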

Cavia porcellus [2] = species on record: Cavia porcellus; test: Effect on the contractile force of spontaneously beating atria from Reserpine-treated guinea pigs as percentage variation from the control at concentration of 3 x 10E-4 M; procedure, shortened: as §1
Cavia porcellus [3] = species on record: Cavia porcellus; test: Effect on the contractile force of spontaneously beating atria from Reserpine-treated guinea pigs as percentage variation from the control at concentration of 3 x 10E-6 M; procedure, shortened: as §1
Cavia porcellus [4] = species on record: Cavia porcellus; test: Compound was evaluated for its effect on the frequency rate of spontaneously beating atria from Reserpine-treated guinea pigs as percentage variation from the control at concentration of 3 x 10E-5 M; procedure, shortened: as §1
Cavia porcellus [5] = species on record: Cavia porcellus; test: Compound was evaluated for its effect on the frequency rate of spontaneously beating atria from Reserpine-treated guinea pigs as percentage variation from the control at concentration of 3 x 10E-4 M; procedure, shortened: as §1
Cavia porcellus [6] = species on record: Cavia porcellus; test: Effect on the contractile force of spontaneously beating atria from Reserpine-treated guinea pigs as percentage variation from the control at concentration of 10E-6 M; procedure, shortened: as §1
Cavia porcellus [7] = species on record: Cavia porcellus; test: Effect on the contractile force of spontaneously beating atria from Reserpine-treated guinea pigs as percentage variation from the control at concentration of 10E-5 M; procedure, shortened: as §1
Cavia porcellus [8] = species on record: Cavia porcellus; test: Effect on the frequency rate of spontaneously beating atria from Reserpine-treated guinea pigs as percentage variation from the control at concentration of 10E-5 M; procedure, shortened: as §1
Cavia porcellus [9] = species on record: Cavia porcellus; test: Effect on the contractile force of spontaneously beating atria from Reserpine treated guinea pigs as percentage variation from the control at concentration of 10E-4 M; procedure, shortened: as §1
Cavia porcellus [10] = species on record: Cavia porcellus; test: Effect on the contractile force of spontaneously beating atria from Reserpine-treated guinea pigs as percentage variation from the control at concentration of 3 x 10E-5 M; procedure, shortened: as §1
Cavia porcellus [11] = species on record: Cavia porcellus; test: Compound was evaluated for its effect on the frequency rate of spontaneously beating atria from Reserpine-treated guinea pigs as percentage variation from the control at concentration of 3 x 10E-6 M; procedure, shortened: as §1
Cavia porcellus [12] = species on record: Cavia porcellus; test: Effect on the contractile force of spontaneously beating atria from Reserpine-treated guinea pigs as percentage variation from the control at concentration of 10E-3 M; procedure, shortened: as §1
Cavia porcellus [13] = species on record: Cavia porcellus; test: Effect on the frequency rate of spontaneously beating atria from Reserpine-treated guinea pigs as percentage variation from the control at concentration of 10E-6 M; procedure, shortened: as §1
Cavia porcellus [14] = species on record: Cavia porcellus; test: Effect on the frequency rate of spontaneously beating atria from Reserpine-treated guinea pigs as percentage variation from the control at concentration of 10E-3 M; procedure, shortened: as §1

Row | SMILES | Variation (Cavia porcellus [1]) | Variation (Cavia porcellus [2]) | Variation (Cavia porcellus [3]) | Variation (Cavia porcellus [4]) | Variation (Cavia porcellus [5]) | Variation (Cavia porcellus [6]) | Variation (Cavia porcellus [7]) | Variation (Cavia porcellus [8]) | Variation (Cavia porcellus [9]) | Variation (Cavia porcellus [10]) | Variation (Cavia porcellus [11]) | Variation (Cavia porcellus [12]) | Variation (Cavia porcellus [13]) | Variation (Cavia porcellus [14])
1 | COCc1nc(N(C)C)ncc1C(=O)OC | 7.14% | 18.95% | 6.93% | 3.57% | 7.14% | 3.04% | 11.14% | 2.85% | 16.95% | 14.95% | 0% | 25.41% | 0% | 11.43%
2 | Cc1nc(N(C)C)ncc1C(=O)O | 3.22% | 15.77% | 3.77% | 3.22% | 6.45% | 0% | 5.18% | 9.67% | 10.82% | 8.62% | 6.45% | 21.96% | 0% | -3.12%
